Laboratory results reported in ChEMBL document CHEMBL3272288, “Cannabinoids. Synthesis and central nervous system activity of 8-substituted 10-hydroxy-5,5-dimethyl-5H-[1]benzopyrano[4,3-c]pyridine and derivatives” (1977).
The source made the active and inactive calls. The rule behind the calls is not given here.

Columns and labels:
[1] = tested on: Mus musculus; assay: Antianxiety activity in albino BALB/cJ mouse assessed as decrease in foot shock-induced fighting behavior at 10 mg/kg, po by tranquilizer activity test; assay type: functional
[2] = tested on: Rattus norvegicus; assay: Antianxiety activity in Long-Evens rat assessed as decrease in motor activity at 5 mg/kg, po by tranquilizer activity test; assay type: functional
[3] = tested on: Canis familiaris; assay: Antianxiety activity in po dosed beagle-like dog assessed as minimum dose required to produce moderate ataxia; assay type: functional, Canis lupus familiaris
In short: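 Minimum dose producing ataxia, with two or more dogs per dose.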

[4] = tested on: Rattus norvegicus; assay: Analgesic activity in po dosed Sprague-Dawley rat by tail flick assay; assay type: functional
[5] = tested on: Rattus norvegicus; assay: Antipsychotic activity in Long-Evens rat assessed as reduction in methamphetamine-induced hyperactivity at 5 mg/kg, po; assay type: functional
[6] = tested on: Mus musculus; assay: Antianxiety activity in albino BALB/cJ mouse assessed as decrease in foot shock-induced fighting behavior at 5 mg/kg, po by tranquilizer activity test; assay type: functional
[7] = tested on: Mus musculus; assay: Analgesic activity in po dosed mouse assessed as inhibition of acetic acid-induced writhing; assay type: functional
[8] = tested on: Felis catus; assay: Sedative-hypnotic activity in cat assessed as change in total sleep time at 0.25 mg/kg, po after 12 hrs; assay type: functional
In short: (§1)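 Total sleep time was recorded 12 h after drug, with two or more cats per dose. The value is the change in minutes from paired control experiments; a negative value means decreased sleep.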

[9] = tested on: Felis catus; assay: Sedative-hypnotic activity in cat assessed as change in total sleep time at 0.1 mg/kg, po after 12 hrs; assay type: functional; in short: as §1
[10] = tested on: Mus musculus; assay: Antidepressant activity in mouse assessed as potentiation of (+/-)Dopa-induced motor responses at 5 mg/kg, po challenged with Dopa after 4 hrs compound treatment; assay type: functional, organism-based; set-up: dose 5 mg/kg
[11] = tested on: Rattus norvegicus; assay: Antipsychotic activity in Long-Evens rat assessed as reduction in methamphetamine-induced hyperactivity at 10 mg/kg, po; assay type: functional
[12] = tested on: Rattus norvegicus; assay: Hyperexcitability activity in Long-Evens black-hooded rat assessed as behavioral responses to tactile stimulation at 20 mg/kg, po; assay type: functional, organism-based; set-up: dose 20 mg/kg
In short: (§2)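 Rats randomly split into groups of four, dosed orally, then held singly in a sound-attenuated room. At 1, 2, 3 and 4 h each was probed with a wooden rod and scored for exaggerated motor reaction, squeaking and biting (maximum 16 per response). Index is the summed score of the three responses divided by the maximum of 48.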

[13] = tested on: Rattus norvegicus; assay: Antipsychotic activity in Long-Evens rat assessed as reduction in methamphetamine-induced hyperactivity at 20 mg/kg, po; assay type: functional
[14] = tested on: Felis catus; assay: Sedative-hypnotic activity in cat assessed as change in total sleep time at 1 mg/kg, po after 12 hrs; assay type: functional; in short: as §1
[15] = tested on: Rattus norvegicus; assay: Antianxiety activity in Long-Evens rat assessed as decrease in motor activity at 10 mg/kg, po by tranquilizer activity test; assay type: functional
[16] = tested on: Felis catus; assay: Sedative-hypnotic activity in cat assessed as change in total sleep time at 0.5 mg/kg, po after 12 hrs; assay type: functional; in short: as §1
[17] = tested on: Rattus norvegicus; assay: Hyperexcitability activity in Long-Evens black-hooded rat assessed as behavioral responses to tactile stimulation at 10 mg/kg, po; assay type: functional, organism-based; set-up: dose 10 mg/kg; in short: as §2
[18] = tested on: Rattus norvegicus; assay: Antipsychotic activity in Long-Evens rat assessed as increase in methamphetamine-induced hyperactivity at 10 mg/kg, po; assay type: functional
[19] = tested on: Rattus norvegicus; assay: Antipsychotic activity in Long-Evens rat assessed as increase in methamphetamine-induced hyperactivity at 5 mg/kg, po; assay type: functional
[20] = tested on: Rattus norvegicus; assay: Antianxiety activity in Long-Evens rat assessed as decrease in motor activity at 20 mg/kg, po by tranquilizer activity test; assay type: functional
[21] = tested on: Felis catus; assay: Sedative-hypnotic activity in cat assessed as change in total sleep time at 5 mg/kg, po after 12 hrs; assay type: functional; in short: as §1
[22] = tested on: Rattus norvegicus; assay: Hyperexcitability activity in Long-Evens black-hooded rat assessed as behavioral responses to tactile stimulation at 80 mg/kg, po; assay type: functional, organism-based; set-up: dose 80 mg/kg; in short: as §2

SMILES	inhibition in vivo at 10 mg/kg [1]	inhibition in vivo at 5 mg/kg [2]	Activity [3]	ED50 [4]	inhibition in vivo at 5 mg/kg [5]	inhibition in vivo at 5 mg/kg [6]	ED50 [7]	Activity [10]	inhibition in vivo at 10 mg/kg [11]	Time [14]	inhibition in vivo at 10 mg/kg [15]	Activity [17]	Time [21]	other results
CCCCCC(C)C(C)c1cc(O)c2c(c1)OC(C)(C)c1ccncc1-2 (stereo not given)	36%	79%	<1 mg/kg	3.07 mg/kg	61%	29%	3.3 mg/kg	Active						Time [8]: 193 min; Time [9]: 225 min
C=CCOc1cc(C(C)CCCc2ccc(F)cc2)cc2c1-c1cnccc1C(C)(C)O2 (stereo not given)	17%			> 40 mg/kg				Active	20%					Activity [12]: inactive; inhibition in vivo at 20 mg/kg [13]: 27%
CCCCCc1cc(O)c2c(c1)OC(C)(C)[C@@H]1CCC(C)=C[C@@H]21 [DRONABINOL]			4 mg/kg	27.2 mg/kg	15%	36%	43 mg/kg	Active		29 min	39%			
CC(CCCc1ccc(F)cc1)c1cc(O)c2c(c1)OC(C)(C)c1ccncc1-2 (stereo not given)		34%		5.7 mg/kg	40%	58%	7.1 mg/kg	Active						
CCCCCC(C)C(C)c1cc(O)c2c(c1)OC(C)(C)c1cc[n+]([O-])cc1-2 (stereo not given)	44%	14%		> 40 mg/kg			8.6 mg/kg	Active			40%	inactive		Time [16]: 59 min; Activity [18]: 12%; Activity [19]: 42%
CCCCCC(C)C(C)c1cc(OC)c2c(c1)OC(C)(C)c1ccncc1-2 (stereo not given)	29%		2 mg/kg	> 200 mg/kg			158 mg/kg	Active	12%	58 min	37%	inactive	102 min	inhibition in vivo at 20 mg/kg [20]: 46%; Activity [22]: inactive; Activity [19]: 15%
COc1cc(C(C)CCCc2ccc(F)cc2)cc2c1-c1cnccc1C(C)(C)O2 (stereo not given)	65%		10 mg/kg	> 40 mg/kg				Active	48%				121 min	
C#CCOc1cc(C(C)C(C)CCCCC)cc2c1-c1cnccc1C(C)(C)O2 (stereo not given)	6%	27%	2 mg/kg	> 40 mg/kg			> 40 mg/kg	Active	31%	82 min		inactive	114 min	inhibition in vivo at 20 mg/kg [13]: 42%
